# Source: ChEMBL document CHEMBL3351594, “Cytotoxic dimeric epipolythiodiketopiperazines from the ascomycetous fungus Preussia typharum” (J Nat Prod, 2014)
# pIC50: −log10 of the molar value. Active and inactive are the calls of the source. No cut-off for these calls is given here.
# Legend:
# MDA-MB-435 = assay: Cytotoxicity against human MDA-MB-435 cells by SRB method; type: functional
# Outline: (§1)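 NCI-60 in vitro drug screening panel. Values are the molar concentrations giving 50% growth inhibition (GI50) and total growth inhibition (TGI).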
# TK-10 = assay: Cytotoxicity against human TK10 cells by SRB method; type: functional
# Outline: (§2)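 NCI-60 in vitro screen panel of human tumor lines; GI50 (molar concentration giving 50% growth inhibition) and TGI (total growth inhibition) taken from dose–response data.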
# [1] = Cytotoxicity against human OVCAR3 cells by SRB method; type: functional; outline: as §1
# [2] = Cytotoxicity against human MIAPaCa2 cells after 24 hrs by MTT assay; type: functional, cell-based; details: MIA PaCa-2, 24 h
# 786-0 = assay: Cytotoxicity against human 786-0 cells by SRB method; type: functional; outline: as §1
# HeLa = assay: Cytotoxicity against human HeLa cells assessed as reduction of colony formation incubated for 4 hrs followed by compound washout measured after 14 days relative to vehicle-treated control; type: functional, cell-based
# Outline: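 HeLa cells (300) were plated in dishes and treated with vehicle (DMSO) or compound for 4 h. They were then washed with DPBS and given fresh medium. After 14 days, colonies were fixed, stained with 0.5% crystal violet in 10% methanol and counted. Analysis was one-way ANOVA with Dunnett's post hoc test against vehicle.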
# UACC-62 = assay: Cytotoxicity against human UACC62 cells assessed as reduction of colony formation incubated for 4 hrs followed by compound washout measured after 14 days relative to vehicle-treated control; type: functional, cell-based
# Outline: (§3)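 Clonogenic test: 600 UACC-62 cells (RPMI1640, 10% FBS, gentamicin) adhered, exposed 4 h to vehicle (DMSO) or compound, washed with DPBS, fresh medium, grown 14 days; fixed, 0.5% crystal violet in 10% methanol, colonies counted; duplicate/triplicate, n = 2–4 experiments; one-way ANOVA with Dunnett's vs vehicle.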
# [3] = Cytotoxicity against human PC3 cells by SRB method; type: functional; outline: as §1
# [4] = Cytotoxicity against human HCT15 cells by SRB method; type: functional; outline: as §1
# Malme-3M = assay: Cytotoxicity against human MALME-3M cells by SRB method; type: functional; outline: as §1
# NCI-H522 = assay: Cytotoxicity against human NCI-H522 cells by SRB method; type: functional; outline: as §1
# mTORC1 (Homo sapiens) = mTORC1 (Homo sapiens) (UniProt P42345+Q8N122+Q9BVC4); assay: Inhibition of mTORC1 in human HeLa cells assessed as inhibition of S6 kinase phosphorylation at T389 up to 100 nM after 30 mins by Western blotting analysis; type: cell-based
# Outline: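 HeLa whole-cell lysates after vehicle or compound treatment; equal protein on SDS-PAGE, PVDF blot probed for S6 kinase, P-T389-S6 kinase and actin, ECL detection.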
# [5] = Cytotoxicity against human EKVX cells by SRB method; type: functional; outline: as §1
# BT-549 = assay: Cytotoxicity against human BT549 cells by SRB method; type: functional; outline: as §1
# NCI-H226 = assay: Cytotoxicity against human NCI-H226 cells by SRB method; type: functional; outline: as §1
# SN12C = assay: Cytotoxicity against human SN12C cells by SRB method; type: functional; outline: as §2
# RXF 393 = assay: Cytotoxicity against human RXF393 cells by SRB method; type: functional; outline: as §1
# [6] = Cytotoxicity against human UACC62 cells assessed as inhibition of colony formation at 5 nM incubated for 4 hrs followed by compound washout measured after 14 days relative to vehicle-treated control; type: functional; details: UACC-62; outline: as §3
# [7] = Cytotoxicity against human NCI-ADR-RES cells by SRB method; type: functional; outline: as §1
# [8] = read-out: LC50 (the source's name)
# Sequence of mTORC1 (Homo sapiens) (Q8N122 whole entry, looked up, other chains not shown): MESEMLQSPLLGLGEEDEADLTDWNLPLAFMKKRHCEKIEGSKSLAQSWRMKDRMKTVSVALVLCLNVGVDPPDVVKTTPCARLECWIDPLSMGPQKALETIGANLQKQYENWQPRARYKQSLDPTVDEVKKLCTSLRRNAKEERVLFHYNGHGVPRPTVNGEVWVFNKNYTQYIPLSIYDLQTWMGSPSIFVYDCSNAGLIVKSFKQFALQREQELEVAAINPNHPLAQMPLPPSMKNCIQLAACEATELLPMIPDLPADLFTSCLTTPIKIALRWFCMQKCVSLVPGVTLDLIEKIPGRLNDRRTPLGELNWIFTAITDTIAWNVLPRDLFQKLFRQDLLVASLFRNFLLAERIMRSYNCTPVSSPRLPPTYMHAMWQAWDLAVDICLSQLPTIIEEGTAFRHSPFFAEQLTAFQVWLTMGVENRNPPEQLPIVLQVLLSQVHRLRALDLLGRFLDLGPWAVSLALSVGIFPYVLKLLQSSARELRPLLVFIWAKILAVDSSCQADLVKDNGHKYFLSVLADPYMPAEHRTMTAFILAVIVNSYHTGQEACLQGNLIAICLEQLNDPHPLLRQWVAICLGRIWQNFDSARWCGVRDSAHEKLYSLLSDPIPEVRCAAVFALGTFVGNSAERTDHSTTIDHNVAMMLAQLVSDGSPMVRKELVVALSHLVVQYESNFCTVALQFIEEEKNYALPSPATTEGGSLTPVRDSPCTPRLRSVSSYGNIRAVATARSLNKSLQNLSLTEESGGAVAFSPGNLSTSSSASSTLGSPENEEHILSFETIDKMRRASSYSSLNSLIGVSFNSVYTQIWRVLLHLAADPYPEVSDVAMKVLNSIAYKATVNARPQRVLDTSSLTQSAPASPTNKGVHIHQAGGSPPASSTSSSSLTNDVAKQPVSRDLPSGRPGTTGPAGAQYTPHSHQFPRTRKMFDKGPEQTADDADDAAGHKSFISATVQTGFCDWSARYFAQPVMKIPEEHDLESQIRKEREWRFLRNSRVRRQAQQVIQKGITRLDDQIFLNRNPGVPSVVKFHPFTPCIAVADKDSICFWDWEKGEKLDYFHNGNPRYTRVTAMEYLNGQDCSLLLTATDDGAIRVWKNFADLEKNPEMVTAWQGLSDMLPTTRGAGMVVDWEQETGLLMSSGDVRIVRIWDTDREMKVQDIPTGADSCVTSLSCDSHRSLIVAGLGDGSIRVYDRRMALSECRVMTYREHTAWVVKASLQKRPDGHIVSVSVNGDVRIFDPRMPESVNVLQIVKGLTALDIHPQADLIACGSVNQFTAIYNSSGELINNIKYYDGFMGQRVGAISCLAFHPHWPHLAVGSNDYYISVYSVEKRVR
# Sequence of mTORC1 (Homo sapiens) (Q9BVC4 whole entry, looked up, other chains not shown): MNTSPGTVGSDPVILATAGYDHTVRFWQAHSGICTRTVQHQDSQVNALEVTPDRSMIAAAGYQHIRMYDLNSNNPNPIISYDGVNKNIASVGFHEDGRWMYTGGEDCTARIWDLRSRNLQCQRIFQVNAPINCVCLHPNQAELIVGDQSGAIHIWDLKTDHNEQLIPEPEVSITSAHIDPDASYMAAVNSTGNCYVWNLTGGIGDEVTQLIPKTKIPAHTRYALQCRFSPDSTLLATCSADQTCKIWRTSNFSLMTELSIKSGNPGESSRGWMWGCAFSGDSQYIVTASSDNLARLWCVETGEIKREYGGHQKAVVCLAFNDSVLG
compound,measurement,setting,value
CC(C)[C@@]12SS[C@]3(C(=O)N1C)[C@@H](O)[C@]1(C45c6ccccc6N[C@H]4N4C(=O)[C@@]6(CO)SS[C@@]4(C(=O)N6C)[C@H]5O)c4ccccc4N[C@@H]1N3C2=O (stereo not given in full),GI50,MDA-MB-435,10.7 nM
same,TGI,MDA-MB-435,28.8 nM
same,CC50,MDA-MB-435; [8],120 nM
same,GI50,TK-10,11.7 nM
same,TGI,TK-10,24.5 nM
same,CC50,TK-10; [8],57.5 nM
same,GI50,[1]; OVCAR-3,10.7 nM
same,TGI,[1]; OVCAR-3,26.3 nM
same,CC50,"[1]; OVCAR-3, read-out: LC50 (the source's name)",85.1 nM
same,pIC50,[2],8.18
same,GI50,786-0,11.7 nM
same,TGI,786-0,26.3 nM
same,CC50,786-0; [8],70.8 nM
same,Activity,HeLa,Dose-dependent effect
same,Activity,UACC-62,Dose-dependent effect
same,GI50,[3]; PC-3,15.5 nM
same,TGI,[3]; PC-3,60.3 nM
same,CC50,"[3]; PC-3, read-out: LC50 (the source's name)",209 nM
same,GI50,[4]; HCT-15,17 nM
same,TGI,[4]; HCT-15,89.1 nM
same,CC50,"[4]; HCT-15, read-out: LC50 (the source's name)",479 nM
same,GI50,Malme-3M,7.8 nM
same,TGI,Malme-3M,18.6 nM
same,CC50,Malme-3M; [8],45.7 nM
same,GI50,NCI-H522,8.5 nM
same,TGI,NCI-H522,17.8 nM
same,CC50,NCI-H522; [8],38 nM
same,inhibition,mTORC1 (Homo sapiens),inactive
same,GI50,[5],28.2 nM
same,TGI,[5],257 nM
same,CC50,[5]; [8],2040 nM
same,GI50,BT-549,14.8 nM
same,TGI,BT-549,66.1 nM
same,CC50,BT-549; [8],209 nM
same,GI50,NCI-H226,10 nM
same,TGI,NCI-H226,24 nM
same,CC50,NCI-H226; [8],72.4 nM
same,GI50,SN12C,22.9 nM
same,TGI,SN12C,525 nM
same,CC50,SN12C; [8],1780 nM
same,GI50,RXF 393,7.8 nM
same,TGI,RXF 393,14.8 nM
same,CC50,RXF 393; [8],28.2 nM
same,inhibition at 0.005 µM,[6],38%
same,GI50,[7],33.9 nM
